{"data": "Measurements pooled from the literature", "target": "MAP/microtubule affinity-regulating kinase 4 (MARK4, Homo sapiens, UniProt Q96L34)", "Sequence (Q96L34 1-752, as in one of the studies)": "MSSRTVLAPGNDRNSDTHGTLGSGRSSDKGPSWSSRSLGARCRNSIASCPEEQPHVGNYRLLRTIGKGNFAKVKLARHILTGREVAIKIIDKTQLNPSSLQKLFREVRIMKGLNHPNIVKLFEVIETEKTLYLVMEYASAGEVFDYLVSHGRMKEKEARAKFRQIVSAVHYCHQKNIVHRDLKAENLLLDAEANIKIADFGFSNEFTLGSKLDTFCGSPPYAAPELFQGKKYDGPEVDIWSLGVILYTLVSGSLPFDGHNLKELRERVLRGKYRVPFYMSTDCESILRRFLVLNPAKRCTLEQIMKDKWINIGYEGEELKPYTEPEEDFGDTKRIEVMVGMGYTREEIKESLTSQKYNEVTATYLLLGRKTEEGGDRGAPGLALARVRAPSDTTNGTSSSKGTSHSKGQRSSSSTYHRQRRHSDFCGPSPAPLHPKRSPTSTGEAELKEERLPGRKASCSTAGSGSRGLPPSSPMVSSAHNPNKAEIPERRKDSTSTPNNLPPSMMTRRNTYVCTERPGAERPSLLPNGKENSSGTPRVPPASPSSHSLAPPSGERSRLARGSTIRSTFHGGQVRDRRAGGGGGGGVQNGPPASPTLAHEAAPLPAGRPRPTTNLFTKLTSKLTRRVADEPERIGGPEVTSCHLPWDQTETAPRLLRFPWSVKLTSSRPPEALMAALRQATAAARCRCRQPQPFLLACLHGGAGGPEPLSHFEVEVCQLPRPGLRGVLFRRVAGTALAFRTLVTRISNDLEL", "note": "Compare with care: the assays were run in different laboratories."}
{"Compound": "COc1ncccc1-c1cnn2ccc(N3CCN(C(=O)OC(C)C)CC3)nc12", "effect on": "binding", "technique": "competition with immobilised ligand", "tested at": "1 µM", "endpoint": "remaining binding", "result": "100%"}
{"Compound": "CC(C)(C)c1cc(C=C(C#N)C#N)cc(Br)c1O", "effect on": "enzyme activity", "action": "inhibitor", "tested at": "0.5 µM", "endpoint": "remaining activity", "result": "103%"}
{"Compound": "Nc1ncc(-c2nc(N3CCOCC3)nc(N3CCOCC3)n2)c(C(F)F)n1", "effect on": "binding", "technique": "competition with immobilised ligand", "tested at": "10 µM", "endpoint": "remaining binding", "result": "90%"}
{"Compound": "COc1cc(Nc2ncc(F)c(Nc3ccc4c(n3)NC(=O)C(C)(C)O4)n2)cc(OC)c1OC", "effect on": "binding", "technique": "competition with immobilised ligand", "tested at": "10 µM", "endpoint": "inhibition", "result": "99%"}
{"Compound": "Cn1cncc1[C@@](O)(COc1ccc(C#N)cc1-c1ccc(OC(F)(F)F)cc1)c1ccc(C#N)cc1", "effect on": "cell-free assay", "technique": "competition with immobilised ligand", "tested at": "1 µM", "endpoint": "remaining binding", "result": "100%"}
{"Compound": "Cn1cc(-c2cc(F)cc(N3CCn4c(cc5c4CCCC5)C3=O)c2CO)cc(Nc2ccc(N3CCN(C4COC4)CC3)cn2)c1=O", "effect on": "enzyme activity", "action": "inhibitor", "tested at": "0.1 µM", "endpoint": "inhibition", "result": "9%"}
{"Compound": "O=c1[nH]c2ccccc2n1C1CCN(Cc2ccc(-c3[nH]c4cc5ncnc5cc4nc3-c3ccccc3)cc2)CC1", "effect on": "cell-free assay", "tested at": "0.5 µM", "endpoint": "remaining signal", "result": "102%"}
{"Compound": "Cn1cc(-c2cccc(N3CCc4c(sc5c4CC(C)(C)C5)C3=O)c2CO)cc(Nc2ccncn2)c1=O", "effect on": "enzyme activity", "action": "inhibitor", "tested at": "1 µM", "endpoint": "inhibition", "result": "3%"}
{"Compound": "Cc1nn(C)cc1-c1nc2c(N3CCN(Cc4ccc(Cl)cc4)CC3)c(Cl)cnc2[nH]1", "effect on": "binding", "technique": "competition with immobilised ligand", "tested at": "1 µM", "endpoint": "remaining binding", "result": "29%"}
